Measurements reported in ChEMBL document CHEMBL1914308, “N-fused imidazoles as novel anticancer agents that inhibit catalytic activity of topoisomerase IIα and induce apoptosis in G1/S phase” (J Med Chem, 2011).
The source made the active and inactive calls. The rule behind the calls is not given here.

Assays:
HEK293 [1] = experiment: Induction of cell cycle arrest in human HEK293 cells assessed as accumulation at G2/M phase at 35 uM after 48 hrs by propidium iodide staining-based FACS analysis (reference value: 7.5 +/- 1.0%); format: functional
HEK293 [2] = experiment: Induction of cell cycle arrest in human HEK293 cells assessed as accumulation at G2/M phase at 15 uM after 48 hrs by propidium iodide staining-based FACS analysis (reference value: 7.5 +/- 1.0%); format: functional
HEK293 [3] = experiment: Induction of cell cycle arrest in human HEK293 cells assessed as accumulation at sub-G0 phase after 48 hrs by propidium iodide staining-based FACS analysis; format: functional
MCF7 = experiment: Cytotoxicity against human MCF7 cells assessed as cell survival at 15 uM after 48 hrs by MTT assay; format: functional; conditions: MCF7, 48 h, read-out: Activity
Outline: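 MTT survival of MCF 7 breast cancer cells, with MCF 10A as normal comparator; 48 h exposure. MCF 7 in DMEM with 10% FBS; MCF 10A in DMEM/F-12 with 10% FBS plus hydrocortisone, cholera toxin, insulin, EGF and L-glutamine. Mean ± SD of three independent experiments.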

[4] = biological target: T1, DNA topoisomerase 2-alpha (Homo sapiens, UniProt P11388); experiment: Inhibition of human topoisomerase 2 alpha-mediated decatenation of kDNA at 100 uM by agarose gel electrophoresis
Outline: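 150 ng kDNA with 2–4 units purified human topo II and 100 μM compound in DMSO, buffer 0.5 M Tris-HCl pH 8, NaCl, MgCl2, DTT, BSA with ATP (stock buffer concentrations), 20 μL, 37 °C 30 min. Stopped with SDS, proteinase K 37 °C 15 min; 1% agarose in TAE with 0.5 μg/mL EtBr; bands quantified by densitometry; etoposide 100 μM as reference.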

HEK293 [5] = experiment: Induction of apoptosis in human HEK293 cells assessed as increase in PARP cleavage product at 15 to 25 uM after 48 hrs by Western blot analysis; format: functional, cell-based
Outline: (§1)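 Whole-cell extracts from HEK 293 cells after 48 h at graded concentrations, Western blotted for caspase-3, Bax, Bcl-XL and PARP (cleaved 86 kDa fragment); β-actin as loading control.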

HEK293 [6] = experiment: Induction of cell cycle arrest in human HEK293 cells assessed as accumulation at S phase at 35 uM after 48 hrs by propidium iodide staining-based FACS analysis (reference value: 16.91 +/- 1.0%); format: functional
HEK293 [7] = experiment: Induction of apoptosis in human HEK293 cells assessed as increase in apoptotic nuclei at 15 uM after 48 hrs by DAPI staining-based fluorescence microscopic analysis; format: functional
Outline: (§2)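 HEK 293 cells exposed 48 h to 0, 15, 25 or 35 μM, nuclei stained with DAPI and apoptotic nuclei counted by fluorescence imaging; three replicates.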

HEK293 [8] = experiment: Anticlonogenic activity against human HEK293 cells after 48 hrs by crystal violet staining; format: functional; conditions: HEK293, 48 h, read-out: LC50 (the source's name)
Outline: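 HEK 293 and Vero cells were grown in DMEM with 10% FBS and 1% penicillin/streptomycin at 37 °C in 5% CO₂. At 60–70% confluence they were exposed for 48 h to a range of concentrations, diluted in DMEM from 100 mM DMSO stocks. Colony survival is expressed as %. Values are mean ± SD of three independent experiments; LC₅₀ is the concentration killing half the cells.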

HEK293 [9] = experiment: Induction of apoptosis in human HEK293 cells assessed as increase in Bax protein expression at 15 to 25 uM after 48 hrs by Western blot analysis; format: functional, cell-based; outline: as §1
[10] = biological target: T1, DNA topoisomerase 2-alpha; experiment: Inhibition of topoisomerase 2 alpha-mediated DNA relaxation activity in human HEK293 cells assessed as increase in supercoiled DNA at 35 uM after 3 to 4 hrs by agarose gel electrophoresis in presence of 20 to 250 mM ATP; format: cell-based
[11] = biological target: T1, DNA topoisomerase 2-alpha; experiment: Inhibition of human topoisomerase 2 alpha-mediated unwinding of supercoiled DNA assessed as DNA intercalation at 100 uM by agarose gel electrophoresis
Outline: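 250 ng negatively supercoiled E. coli plasmid incubated 20 min at 37 °C with 1 μg/mL ethidium bromide (intercalator control), 100 μM etoposide or test compound; run on 1% agarose in TAE without EtBr, then post-stained with 0.5 μg/mL EtBr; mobility retardation scored.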

[12] = biological target: T1, DNA topoisomerase 2-alpha; experiment: Competitive inhibition of human topoisomerase-2 alpha-ATPase activity by Lineweaver-Burk assay in presence of 200 to 520 uM ATP
Outline: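 Compound at 0, 50, 100, 150 μM, each with ATP at 200–520 μM; 20 min at 37 °C. Released phosphate read by malachite green at OD 620 nm; Lineweaver–Burk analysis, Ki from slope replot.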

[13] = biological target: T1, DNA topoisomerase 2-alpha; experiment: Inhibition of topoisomerase 2 alpha-mediated DNA relaxation activity in human HEK293 cells assessed as increase in supercoiled DNA at 35 uM […] by agarose gel electrophoresis; format: cell-based
HEK293 [14] = experiment: Induction of apoptosis in human HEK293 cells assessed as apoptotic cells at 35 uM after 48 hrs by propidium iodide staining-based FACS analysis (reference value: 4.88 +/- 0.8%); format: functional
[15] = Cytotoxicity activity against african green monkey Vero assessed as cell survival at 100 uM after 48 hrs by MTT assay; format: cell-based; conditions: chlorocebus sabaeus, Vero cells; read-out: Activity
Outline: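 MTT survival of HEK 293 and Vero cells after 48 h with compound at graded concentrations. DMEM, 10% FBS, 37 °C, 5% CO2; dilutions in DMEM from 100 mM DMSO stock, added at 60–70% confluence. Mean ± SD of three independent experiments.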

HEK293 [16] = experiment: Induction of apoptosis in human HEK293 cells assessed as increase in apoptotic nuclei at 25 uM after 48 hrs by DAPI staining-based fluorescence microscopic analysis; format: functional; outline: as §2
HEK293 [17] = experiment: Antimigratory activity against human HEK293 cells at 25 uM after 24 hrs by wound healing assay; format: functional, cell-based
Outline: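 Wound healing in HEK 293 monolayer: scratch made with sterile micro tip, cells then cultured with or without 25 μM compound; gap closure followed over time to 24 h. Best of three independent experiments shown.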

HEK293 [18] = experiment: Induction of apoptosis in human HEK293 cells assessed as increase in apoptotic nuclei at 35 uM after 48 hrs by DAPI staining-based fluorescence microscopic analysis; format: functional; outline: as §2
HEK293 [19] = experiment: Induction of cell cycle arrest in human HEK293 cells assessed as accumulation at G1 phase at 15 uM after 48 hrs by propidium iodide staining-based FACS analysis (reference value: 61 +/- 0.9%); format: functional
[20] = biological target: T1, DNA topoisomerase 2-alpha; experiment: Inhibition of topoisomerase 2 alpha-mediated DNA relaxation activity in human HEK293 cells assessed as increase in supercoiled DNA at 5 to 25 uM […] by agarose gel electrophoresis; format: cell-based
Vero = experiment: Anticlonogenic activity against african green monkey Vero cells assessed as inhibition of colony formation of cells at 20 to 100 uM after 48 hrs by crystal violet staining; format: cell-based; conditions: chlorocebus sabaeus
Outline: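 Clonogenic survival in HEK 293 and Vero cells, 48 h exposure at graded concentrations; % survival plotted; mean ± SD of three independent experiments. Cells grown in DMEM with 10% FBS and 1% antibiotic at 37 °C, 5% CO2; compound diluted from 100 mM DMSO stock into DMEM, added at 60–70% confluence.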

T1 sequence (P11388 whole entry): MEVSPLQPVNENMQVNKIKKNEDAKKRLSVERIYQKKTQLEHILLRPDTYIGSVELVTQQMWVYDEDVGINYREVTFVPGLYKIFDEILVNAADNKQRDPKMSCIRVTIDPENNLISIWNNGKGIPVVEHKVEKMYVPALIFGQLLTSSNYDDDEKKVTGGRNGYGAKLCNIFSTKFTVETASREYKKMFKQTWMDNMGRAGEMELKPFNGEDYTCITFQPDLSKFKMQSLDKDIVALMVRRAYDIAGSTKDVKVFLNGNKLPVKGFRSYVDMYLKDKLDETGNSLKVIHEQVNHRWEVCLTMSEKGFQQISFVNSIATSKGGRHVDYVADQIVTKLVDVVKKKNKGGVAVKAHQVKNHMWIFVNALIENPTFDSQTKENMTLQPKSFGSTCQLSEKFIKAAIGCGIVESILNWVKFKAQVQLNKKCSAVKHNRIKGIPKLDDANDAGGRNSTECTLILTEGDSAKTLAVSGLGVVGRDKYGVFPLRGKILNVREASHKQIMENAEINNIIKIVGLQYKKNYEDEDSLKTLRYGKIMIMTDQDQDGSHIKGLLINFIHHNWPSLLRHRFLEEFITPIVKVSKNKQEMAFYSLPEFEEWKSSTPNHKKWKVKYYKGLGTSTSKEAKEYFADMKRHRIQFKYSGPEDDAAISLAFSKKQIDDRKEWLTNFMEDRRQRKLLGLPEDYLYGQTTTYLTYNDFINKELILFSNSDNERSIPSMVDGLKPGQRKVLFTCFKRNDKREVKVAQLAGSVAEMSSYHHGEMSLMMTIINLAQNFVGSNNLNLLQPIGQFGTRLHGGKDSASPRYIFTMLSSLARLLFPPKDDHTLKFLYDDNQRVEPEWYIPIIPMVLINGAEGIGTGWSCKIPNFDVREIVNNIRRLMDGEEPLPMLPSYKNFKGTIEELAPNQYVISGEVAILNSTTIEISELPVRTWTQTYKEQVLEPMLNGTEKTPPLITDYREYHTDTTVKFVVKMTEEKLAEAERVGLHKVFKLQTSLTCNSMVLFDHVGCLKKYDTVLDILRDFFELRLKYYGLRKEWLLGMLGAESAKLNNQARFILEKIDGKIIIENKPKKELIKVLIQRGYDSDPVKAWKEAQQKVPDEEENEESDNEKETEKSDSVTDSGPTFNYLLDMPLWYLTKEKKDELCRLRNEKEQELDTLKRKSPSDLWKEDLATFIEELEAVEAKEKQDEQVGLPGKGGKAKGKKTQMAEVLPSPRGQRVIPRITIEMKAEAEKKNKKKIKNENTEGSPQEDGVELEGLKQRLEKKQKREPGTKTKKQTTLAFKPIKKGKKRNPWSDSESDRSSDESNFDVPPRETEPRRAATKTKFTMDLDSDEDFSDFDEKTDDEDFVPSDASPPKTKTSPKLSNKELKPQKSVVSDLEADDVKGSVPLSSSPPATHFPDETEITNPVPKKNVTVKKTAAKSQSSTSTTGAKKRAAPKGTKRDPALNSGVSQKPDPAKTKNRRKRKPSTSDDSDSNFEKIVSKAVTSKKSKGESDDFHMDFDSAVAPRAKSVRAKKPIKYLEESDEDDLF

With CC(C)(C)Nc1c(-c2ccc(C(=O)O)cc2)nc2ccccn12 as the compound, how does the Activity (HEK293 [1]) read?
The Activity was 5.56%.

What about the Activity (HEK293 [2]) of the same compound?
Its Activity is 9.92%.

And the Activity (HEK293 [3])?
The Activity was “Dose-dependent effect”.

And the viability at 15 µM (MCF7)?
Its viability at 15 µM is 50%.

What about the inhibition [4] of the same compound?
Its inhibition is “Active”.

What about the Activity (HEK293 [5]) of the same compound?
Its Activity is “Active”.

What about the Activity (HEK293 [6]) of the same compound?
The Activity was 10.07%.

What about the Activity (HEK293 [7]) of the same compound?
Its Activity is 20%.

And the CC50 (HEK293 [8])?
The CC50 was 30 µM.

And the Activity (HEK293 [9])?
Its Activity is “Active”.

What about the inhibition [10] of the same compound?
The inhibition was “inactive”.

And the inhibition [11]?
Its inhibition is “inactive”.

What about the Ki [12] of the same compound?
Its Ki is 75 µM.

And the inhibition [13]?
The inhibition was “Active”.

What about the Activity (HEK293 [14]) of the same compound?
The Activity was 49.29%.

And the viability at 48 h, 100 µM [15]?
Its viability at 48 h, 100 µM is under 50%.

What about the Activity (HEK293 [16]) of the same compound?
The Activity was 40%.

What about the Activity (HEK293 [17]) of the same compound?
The Activity was “Active”.

And the Activity (HEK293 [18])?
Its Activity is 80%.

And the Activity (HEK293 [19])?
Its Activity is 34.64%.

And the inhibition [20]?
Its inhibition is “Active”.

And the “inhibition (INH)” value (Vero)?
The value was “Dose-dependent effect”.
